PvdQ acylase – blocks Pseudomonas aeruginosa PvdQ acylase activity. purified PvdQ acylase, fluorescence plate reader. inhibition, % at 10 µM. 0.063% of 340,000 active; in the data active = inhibition above about 30%, passing the limit was not always enough;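 also: 0% = vehicle neutral wells and 100% = reference inhibitor wells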
IMP-1 inhibitor – blocks Pseudomonas aeruginosa IMP-1 metallo-beta-lactamase; purified IMP-1, nitrocefin hydrolysis, epi-absorbance fluorescence; inhibition, % at 5.6 µM; 0.45% of 290,000 active;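 active = inhibition above the mean plus 3 SD of all compounds in the same screening run, cut at about 4.5% in these data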;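 also: 0% = IMP-1 with DMSO and 100% = DMSO wells lacking enzyme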
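System: purified IMP-1; amount: IMP-1 0.2 nM before substrate addition; compound: single dose, 5.6 µM; times: 25 °C, 15 min preincubation, 25 min reaction; signal: Epi-absorbance via hydrolysed-nitrocefin quenching of white-plate fluorescence, 480/530 nm, EDTA stop; benchmarks: DMSO with and without IMP-1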
PDI turbidity – PDI (human) enzyme inhibition; P07237; PDI insulin aggregation turbidity, A650, 90 min; inhibition, % at 10 µM; 0.052% of 350,000 active; AID 588391;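 active = mean inhibition across replicates of 30% or more, whatever share of single replicates reach that level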
Target sequence (P07237 whole entry, looked up): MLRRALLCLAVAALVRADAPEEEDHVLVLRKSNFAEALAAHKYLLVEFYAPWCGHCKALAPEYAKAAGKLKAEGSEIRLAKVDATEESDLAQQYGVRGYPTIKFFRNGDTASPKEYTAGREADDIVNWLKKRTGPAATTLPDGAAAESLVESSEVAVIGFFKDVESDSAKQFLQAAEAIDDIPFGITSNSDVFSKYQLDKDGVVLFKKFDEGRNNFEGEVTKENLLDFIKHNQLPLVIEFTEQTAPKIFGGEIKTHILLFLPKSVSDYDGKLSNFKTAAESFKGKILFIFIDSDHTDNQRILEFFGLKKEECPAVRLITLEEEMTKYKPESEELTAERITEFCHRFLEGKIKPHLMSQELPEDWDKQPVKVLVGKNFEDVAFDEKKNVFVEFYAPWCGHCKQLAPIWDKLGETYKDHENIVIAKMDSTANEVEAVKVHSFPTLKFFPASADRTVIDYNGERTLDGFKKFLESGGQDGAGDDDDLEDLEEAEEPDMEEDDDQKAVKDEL
ERp5 inh – inhibitors of human ERp5 | Q15084 | ERp5 insulin aggregation, absorbance 650 nm, 90 min | inhibition, % at 9.99 µM | 0.05% of 350,000 active | AID 651711;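 active = mean replicate inhibition above about 25%, with every replicate also reaching it, limit read from the data, passing the limit was not always enough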
VIM-2 inhibitor – inhibitors of Pseudomonas aeruginosa VIM-2 metallo-beta-lactamase | purified VIM-2, nitrocefin hydrolysis, epi-absorbance fluorescence | inhibition, % at 5.6 µM | 0.89% of 290,000 active;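 active = inhibition above the mean of all tested compounds plus 3 SD, cutoff set per screening run, cut at about 7.5% in these data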;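 also: red hydrolysis product quenches plate fluorescence so inhibitors raise well fluorescence; 0% = enzyme with DMSO and 100% = DMSO without enzyme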
PglD DTNB – PglD (C. jejuni) enzyme inhibition; purified PglD enzyme, DTNB colorimetric CoA detection; AID 602405; inhibition, % at 12.5 µM; 0.098% of 360,000 active; in the data active = inhibition above about 16%, passing the limit was not always enough
* marks the source's active call; other numbers are inactive results; . = not tested or not shown. Only some compounds are listed: those with a hit (about 1% of all), similar ones and a draw of the others.

SMILES	PvdQ acylase	IMP-1 inhibitor	PDI turbidity	ERp5 inh	VIM-2 inhibitor	PglD DTNB
CC(C)NC(=O)Nc1ccc2c(c1)CC(=O)N([C@H](C)CO)C[C@H](C)[C@H](CN(C)S(=O)(=O)c1cccs1)O2	.	.	.	5.8	.	1.1
COc1ccc(-c2n[nH]c(=S)n2-c2ccccc2C)cc1	-8.0	-1.3	0.8	3.6	8.8*	-1.5
CCCc1cc(NCCOCCO)n2c(nc3ccccc32)c1C#N	.	.	-4.1	11.6	.	-2.2
COc1cc2ccnc(C=O)c2cc1OC	.	.	0.3	.	.	2.8
Cc1ccc(/C(O)=C2/C(=O)C(=O)N(Cc3cccnc3)C2c2ccccn2)cc1 (stereo unspecified)	1.4	-3.4	-12.1	.	2.8	0.9
CCCN(C)C[C@H]1OCCCC[C@H](C)Oc2ccc(NS(=O)(=O)c3ccc(F)cc3)cc2C(=O)N([C@@H](C)CO)C[C@H]1C	.	.	.	5.2	.	0.1
Cc1cc(C)cc(NC(=O)CN(c2ccc(F)cc2)S(C)(=O)=O)c1	6.0	7.4*	5.5	-1.1	-3.2	.
C[C@H](CO)N1C[C@H](C)[C@H](CN(C)C)Oc2cc(C#CC(C)(C)O)ccc2S1(=O)=O	.	.	.	3.8	.	3.7
Cc1c(CC(=O)N[C@@H](C)C(=O)O)c(=O)oc2c(C)c3occ(-c4ccccc4)c3cc12	9.3	-1.9	10.2	-0.6	10.1*	-3.1
CCOC(=O)C1CCCN(C2=NC(=O)/C(=C/c3ccc(O)c(OCC)c3)S2)C1 (stereo unspecified)	-8.5	-1.0	6.1	5.8	8.9*	-7.2
COc1ccccc1N1CCc2c(C)nc3c(OC)cccc3c21	-11.5	-2.3	6.2	.	12.0*	2.3
C[C@@H]1CN([C@H](C)CO)C(=O)c2cc(NS(C)(=O)=O)ccc2O[C@@H]1CN(C)C(=O)Nc1ccc2c(c1)OCO2	.	.	.	1.4	.	10.5
O=C1C[C@H](c2ccc(O)cc2)Oc2cc(O[C@@H]3O[C@H](CO)[C@@H](O)[C@H](O)[C@H]3O)cc(O[C@@H]3O[C@H](CO)[C@@H](O)[C@H](O)[C@H]3O)c21	2.2	.	39.0*	0.3	.	6.0
O=C(NCc1ccco1)c1cnn2c(C(F)(F)F)cc(-c3cccs3)nc12	4.2	-3.0	13.3	.	9.3*	3.1
O=C(Nc1cccc(F)c1)N1C[C@@H]2[C@H](c3ccccc31)[C@H](CO)N2C(=O)Cc1ccccc1	.	.	.	0.6	.	-3.3
Cc1ccc2c(c1)Oc1ccc(NC(=O)CCl)cc1C(=O)N2	-13.4	-0.9	92.1*	.	0.6	.
CNC(=O)c1c(C)[nH]c(=S)c(C#N)c1-c1ccco1	-3.1	17.9*	0.1	0.7	0.6	5.4
CCOC(=O)CC(=O)CSc1nc(-c2cccnc2)cc(C)c1C#N	-11.0	-3.0	-4.3	.	-1.3	6.0
Cc1noc(C)c1NC(=O)N(C)C[C@@H]1Oc2ccc(NC(=O)NC3CCCCC3)cc2C(=O)N([C@@H](C)CO)C[C@@H]1C	.	.	.	-3.1	.	1.1
c1ccc(-c2csc(NC3CCCCC3)n2)cc1	5.8	0.3	-9.8	2.5	-1.9	-0.8
Fc1ccc(-n2c(-c3ccc4c(c3)OCO4)n[nH]c2=S)cc1Cl	-3.8	-3.5	14.2	.	0.4	.
Cc1c(CCC(=O)O)c(=O)oc2c(C)c3occ(-c4ccc(Br)cc4)c3cc12	-2.6	23.6*	-1.8	-1.4	4.2	-1.5
COC(=O)CSc1nc2nc(-c3cccs3)cc(C(F)(F)F)c2c(=O)[nH]1	-8.2	-0.4	-0.3	3.8	11.9*	-3.2
CCOC(=O)C(C(=O)OCC)c1cc(Br)c2noc3c2c1C(=O)c1ccccc1-3	-3.0	-3.4	4.5	.	-2.0	.
Cc1c(Cl)cccc1NS(=O)(=O)c1ccc2c(c1)C1C=CCC1C(c1ccc(C(=O)O)cc1)N2 (stereo unspecified)	-10.9	30.1*	6.0	.	-0.7	.
O=C(CCCn1c(=O)c2cccn2c2cccnc21)N1CCN(c2ccccc2F)CC1	0.8	-1.2	-1.7	-0.2	1.2	0.4
Cc1cc(NC(=O)c2ccc(Br)c([N+](=O)[O-])c2)no1	64.0*	0.6	-4.5	2.4	1.2	4.6
C[C@@H]1CN([C@@H](C)CO)C(=O)Cc2cc(NS(=O)(=O)c3ccc(F)cc3)ccc2O[C@H]1CN(C)C(=O)NC1CCCCC1	.	.	.	-1.2	.	9.3
COCC1=C([C@H](O)c2ccccc2)[C@H](CO)[C@@H]2C(=O)N(C)C(=O)[C@@H]2C1	.	.	.	-2.1	.	0.0
O=C(CN1C(=O)COc2ccccc21)NCCN1CCOCC1	-13.4	-3.5	7.7	-0.7	-2.6	-6.4
